Laboratory results reported in ChEMBL document CHEMBL1157817, “2-aminoimidazole amino acids as inhibitors of the binuclear manganese metalloenzyme human arginase I” (J Med Chem, 2010).
Active and inactive are the calls of the source. The calls are words filed in the database; no cut-off is given here.

Legend:
Arginase-1 [1] = molecular target: T1, Arginase-1 (Homo sapiens, UniProt P05089); assay: Inhibition of human recombinant full length arginase 1 expressed in Escherichia coli BL21(DE3) by fixed point assay
T1 sequence (P05089 whole entry): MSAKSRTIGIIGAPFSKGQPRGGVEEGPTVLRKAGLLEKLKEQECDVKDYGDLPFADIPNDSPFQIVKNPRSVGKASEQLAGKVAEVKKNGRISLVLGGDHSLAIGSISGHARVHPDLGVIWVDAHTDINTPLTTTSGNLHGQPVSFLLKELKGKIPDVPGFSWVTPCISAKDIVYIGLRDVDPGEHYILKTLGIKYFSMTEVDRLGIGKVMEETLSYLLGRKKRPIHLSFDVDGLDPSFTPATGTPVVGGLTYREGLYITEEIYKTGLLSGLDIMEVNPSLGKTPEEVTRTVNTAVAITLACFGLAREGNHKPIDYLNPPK

Mus musculus [2] = assay: Antiinflammatory activity in ovalbumin-sensitized and challenged BALB/c mouse model assessed as attenuation of methacholine-induced maximum total lung resistance at 85 ug/g administered via nebulization 24 hrs after ovalbumin challenge measured after 15 mins; type: functional, organism-based
Procedure, shortened: (§1)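 Mice OVA-sensitized, then nebulized 6% OVA in PBS (or PBS alone) 25 min/day on days 14–20. Day 21, 24 h after last challenge: ketamine 50 mg/kg plus xylazine 10 mg/kg, intubated, ventilator-based resistance measured. Baseline resistance re-measured 15 min after drug. Then nebulized methacholine (0–100 mg/mL in PBS) dose-response via ventilator circuit. Maximum R and RN read; means ± SE, n = 12/group.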

Arginase-1 [3] = molecular target: T1, Arginase-1; assay: Inhibition of human recombinant full length arginase 1 expressed in Escherichia coli BL21(DE3) by surface plasmon resonance assay
Mus musculus [4] = assay: Antiinflammatory activity in ovalbumin-sensitized and challenged BALB/c mouse model assessed as attenuation of methacholine-induced increase in central airways responsiveness at 85 ug/g administered via nebulization 24 hrs after ovalbumin challenge measured after 15 mins; type: functional, organism-based; procedure, shortened: as §1
[5] = molecular target: T2, Nitric oxide synthase, inducible (Mus musculus, UniProt P29477); assay: Inhibition of mouse recombinant iNOS
T2 sequence (P29477 whole entry): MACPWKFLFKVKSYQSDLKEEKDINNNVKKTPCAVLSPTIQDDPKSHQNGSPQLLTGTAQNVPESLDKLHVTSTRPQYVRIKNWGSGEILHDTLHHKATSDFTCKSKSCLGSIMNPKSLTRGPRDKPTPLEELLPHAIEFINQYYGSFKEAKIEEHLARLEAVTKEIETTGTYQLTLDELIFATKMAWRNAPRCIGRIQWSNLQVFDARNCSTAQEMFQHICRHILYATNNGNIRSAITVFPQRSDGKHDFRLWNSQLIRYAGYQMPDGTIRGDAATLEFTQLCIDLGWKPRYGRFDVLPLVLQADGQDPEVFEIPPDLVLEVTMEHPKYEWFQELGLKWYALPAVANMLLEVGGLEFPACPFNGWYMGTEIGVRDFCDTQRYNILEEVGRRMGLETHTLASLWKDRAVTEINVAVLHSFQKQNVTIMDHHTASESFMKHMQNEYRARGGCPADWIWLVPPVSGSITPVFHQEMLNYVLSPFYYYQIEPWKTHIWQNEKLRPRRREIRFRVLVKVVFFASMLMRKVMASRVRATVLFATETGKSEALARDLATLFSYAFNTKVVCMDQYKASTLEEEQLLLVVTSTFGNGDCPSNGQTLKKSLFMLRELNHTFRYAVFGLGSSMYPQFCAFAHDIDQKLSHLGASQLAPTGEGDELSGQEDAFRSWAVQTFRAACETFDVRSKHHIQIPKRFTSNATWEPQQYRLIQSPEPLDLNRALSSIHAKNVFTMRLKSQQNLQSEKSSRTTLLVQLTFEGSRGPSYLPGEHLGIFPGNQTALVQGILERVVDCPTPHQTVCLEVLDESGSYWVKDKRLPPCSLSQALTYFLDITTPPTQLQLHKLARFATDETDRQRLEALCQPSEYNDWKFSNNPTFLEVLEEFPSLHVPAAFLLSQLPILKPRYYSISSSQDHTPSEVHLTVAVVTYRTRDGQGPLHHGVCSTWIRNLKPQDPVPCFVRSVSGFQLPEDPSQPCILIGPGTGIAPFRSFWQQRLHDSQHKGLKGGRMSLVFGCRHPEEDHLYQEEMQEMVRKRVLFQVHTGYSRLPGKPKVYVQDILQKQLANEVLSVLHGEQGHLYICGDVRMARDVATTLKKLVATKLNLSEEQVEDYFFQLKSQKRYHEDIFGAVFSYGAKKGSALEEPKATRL

Nitric oxide synthase 1 = Nitric oxide synthase 1 (Rattus norvegicus, UniProt P29476); assay: Inhibition rat recombinant nNOS
Chain of Nitric oxide synthase 1 (P29476 whole entry): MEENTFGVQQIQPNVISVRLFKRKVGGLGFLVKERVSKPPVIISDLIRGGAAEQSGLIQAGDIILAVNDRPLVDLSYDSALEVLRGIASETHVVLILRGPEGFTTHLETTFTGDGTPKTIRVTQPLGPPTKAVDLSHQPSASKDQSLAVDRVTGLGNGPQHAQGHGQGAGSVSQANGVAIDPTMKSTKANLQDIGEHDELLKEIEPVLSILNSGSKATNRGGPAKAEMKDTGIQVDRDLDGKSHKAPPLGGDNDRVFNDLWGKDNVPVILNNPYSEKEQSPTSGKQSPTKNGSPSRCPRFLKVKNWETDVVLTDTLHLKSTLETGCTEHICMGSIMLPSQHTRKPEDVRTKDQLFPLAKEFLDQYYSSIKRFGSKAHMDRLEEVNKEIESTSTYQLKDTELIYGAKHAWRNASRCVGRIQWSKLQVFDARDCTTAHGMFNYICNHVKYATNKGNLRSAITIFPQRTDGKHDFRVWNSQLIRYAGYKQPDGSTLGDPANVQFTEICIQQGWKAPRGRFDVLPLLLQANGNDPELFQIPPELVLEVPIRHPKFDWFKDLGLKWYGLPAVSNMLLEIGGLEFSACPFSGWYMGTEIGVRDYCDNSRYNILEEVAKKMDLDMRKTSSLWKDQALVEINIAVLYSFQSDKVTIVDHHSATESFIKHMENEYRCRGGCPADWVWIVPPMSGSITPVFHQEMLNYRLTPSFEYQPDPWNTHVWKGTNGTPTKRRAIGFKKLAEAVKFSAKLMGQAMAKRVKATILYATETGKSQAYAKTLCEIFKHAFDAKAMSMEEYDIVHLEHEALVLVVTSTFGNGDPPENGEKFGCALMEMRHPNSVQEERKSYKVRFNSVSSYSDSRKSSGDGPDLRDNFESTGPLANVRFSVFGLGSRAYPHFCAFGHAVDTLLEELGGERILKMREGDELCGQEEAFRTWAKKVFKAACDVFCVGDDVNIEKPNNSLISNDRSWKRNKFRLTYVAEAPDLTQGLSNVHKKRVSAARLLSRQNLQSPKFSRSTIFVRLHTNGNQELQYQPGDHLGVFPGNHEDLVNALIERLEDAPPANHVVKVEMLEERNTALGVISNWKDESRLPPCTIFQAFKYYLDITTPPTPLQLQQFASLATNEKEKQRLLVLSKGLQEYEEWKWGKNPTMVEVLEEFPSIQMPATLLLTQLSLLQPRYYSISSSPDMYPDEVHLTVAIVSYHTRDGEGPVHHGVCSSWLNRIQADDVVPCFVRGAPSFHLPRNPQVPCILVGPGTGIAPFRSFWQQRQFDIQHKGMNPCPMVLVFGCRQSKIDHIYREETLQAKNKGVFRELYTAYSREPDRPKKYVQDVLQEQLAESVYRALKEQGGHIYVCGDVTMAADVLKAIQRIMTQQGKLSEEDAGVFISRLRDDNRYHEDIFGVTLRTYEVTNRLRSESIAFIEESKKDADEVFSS

N[C@@H](CCCNc1ncc[nH]1)C(=O)O
Ki (Arginase-1 [1]): 500 µM

Nc1nccn1CCC[C@H](N)C(=O)O
inhibition (Mus musculus [2]): Active
Ki (Arginase-1 [1]): 4 µM
Kd (Arginase-1 [3]): 2 µM
inhibition (Mus musculus [4]): Active
IC50 [5]: 480 µM
IC50 (Nitric oxide synthase 1): 135 µM

Nc1ncc[nH]1
Ki (Arginase-1 [1]): 3600 µM
